Measured values as given in ChEMBL document CHEMBL4196042, “Novel indanone derivatives as MAO B/H3R dual-targeting ligands for treatment of Parkinson's disease” (Eur J Med Chem, 2018).

Legend:
Histamine H3 receptor [1] = molecular target: T1, Histamine H3 receptor (Homo sapiens, UniProt Q9Y5N1); test: Displacement of [3H]-N-alpha-methylhistamine from human H3R expressed in HEK293 cell membranes after 90 mins by liquid scintillation counting method
In short: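 Membranes (20 µg) from HEK-293 cells stably expressing human H3R were incubated with 2 nM [3H]-N-α-methylhistamine and at least seven test concentrations. Incubation was 90 min at room temperature, with shaking, in 75 mM Tris/HCl (pH 7.4), 12.5 mM MgCl2 and 100 mM NaCl. Nonspecific binding used 10 µM pitolisant. Counting was by liquid scintillation; Ki came from Cheng-Prusoff on one-site competition fits, at least in duplicate.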

[2] = molecular target: T2, Amine oxidase [flavin-containing] A (Homo sapiens, UniProt P21397); test: Inhibition of human MAO-A expressed in baculovirus infected insect cell membranes at 10 uM using kynuramine as substrate by continuous spectrophotometric method relative to control
T2 sequence (P21397 whole entry): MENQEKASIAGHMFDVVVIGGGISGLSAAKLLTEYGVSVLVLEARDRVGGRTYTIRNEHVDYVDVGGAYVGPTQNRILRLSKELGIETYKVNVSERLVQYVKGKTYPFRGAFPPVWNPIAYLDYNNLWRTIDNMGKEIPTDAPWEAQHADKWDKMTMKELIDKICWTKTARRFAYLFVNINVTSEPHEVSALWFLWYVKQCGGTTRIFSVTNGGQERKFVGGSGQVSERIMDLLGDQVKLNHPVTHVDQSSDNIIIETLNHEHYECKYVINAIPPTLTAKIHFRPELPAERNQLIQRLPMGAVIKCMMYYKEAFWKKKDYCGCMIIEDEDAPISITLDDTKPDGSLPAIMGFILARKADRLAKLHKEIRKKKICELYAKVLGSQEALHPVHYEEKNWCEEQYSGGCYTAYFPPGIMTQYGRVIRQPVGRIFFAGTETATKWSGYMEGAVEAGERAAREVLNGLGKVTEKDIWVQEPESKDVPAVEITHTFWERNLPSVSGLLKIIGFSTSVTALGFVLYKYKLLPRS

[3] = molecular target: T3, Amine oxidase [flavin-containing] B (Homo sapiens, UniProt P27338); test: Inhibition of human MAO-B expressed in baculovirus infected insect cell membranes at 10 uM using kynuramine as substrate by continuous spectrophotometric method relative to control
T3 sequence (P27338 whole entry): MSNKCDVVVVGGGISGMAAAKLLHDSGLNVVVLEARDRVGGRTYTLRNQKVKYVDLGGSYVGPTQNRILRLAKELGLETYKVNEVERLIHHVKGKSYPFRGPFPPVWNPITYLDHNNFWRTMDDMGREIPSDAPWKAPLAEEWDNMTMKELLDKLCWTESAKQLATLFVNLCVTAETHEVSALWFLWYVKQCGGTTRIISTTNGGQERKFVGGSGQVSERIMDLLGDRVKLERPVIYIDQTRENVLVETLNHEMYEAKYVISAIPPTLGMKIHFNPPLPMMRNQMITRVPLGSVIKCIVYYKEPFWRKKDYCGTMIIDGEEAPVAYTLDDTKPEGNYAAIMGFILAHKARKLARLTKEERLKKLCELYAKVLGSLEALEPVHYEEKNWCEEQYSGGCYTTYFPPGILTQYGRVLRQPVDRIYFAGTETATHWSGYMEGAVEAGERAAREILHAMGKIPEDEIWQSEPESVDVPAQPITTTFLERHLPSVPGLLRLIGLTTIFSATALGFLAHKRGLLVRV

[4] = molecular target: T3, Amine oxidase [flavin-containing] B; test: Inhibition of human MAO-B expressed in baculovirus infected insect cell membranes at 2 uM using kynuramine as substrate after 15 to 20 mins by discontinuous fluorimetric method relative to control
In short: (§1)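 Single-point screen (10, 2 or 5 µM) on human recombinant membrane-bound MAO A or MAO B. Kynuramine was used at 2×KM (KM 30 µM for MAO A, 20 µM for MAO B) in 50 mM potassium phosphate, pH 7.4, 37°C for 20 min, started with enzyme and stopped with 2 N NaOH. 4-Hydroxyquinoline was read fluorimetrically (Ex 320, Em 405 nm) as % of no-inhibitor control; at least two independent experiments in duplicate.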

[5] = molecular target: T2, Amine oxidase [flavin-containing] A; test: Inhibition of human MAO-A expressed in baculovirus infected insect cell membranes using kynuramine as substrate after 15 to 20 mins by discontinuous fluorimetric method
In short: (§2)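 Human recombinant membrane-bound MAO A and MAO B were tested with inhibitor at 0.001–100 µM and kynuramine at 2×KM. Conditions were 50 mM potassium phosphate, pH 7.4, 20 min at 37°C, no preincubation, with NaOH stop and fluorimetric 4-hydroxyquinoline read-out. IC50 came from a three-parameter log-inhibitor fit with the bottom fixed at zero, from at least three independent experiments in at least duplicate. SI = IC50 MAO A / IC50 MAO B.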

[6] = molecular target: T3, Amine oxidase [flavin-containing] B; test: Inhibition of human MAO-B expressed in baculovirus infected insect cell membranes using kynuramine as substrate preincubated for 30 mins followed by substrate addition measured after 15 to 20 mins by discontinuous fluorimetric method
[7] = molecular target: T3, Amine oxidase [flavin-containing] B; test: Inhibition of human MAO-B expressed in baculovirus infected insect cell membranes using kynuramine as substrate after 15 to 20 mins by discontinuous fluorimetric method
Homo sapiens = species on record: Homo sapiens; test: Selectivity index, ratio of IC50 for human MAO-A expressed in baculovirus infected insect cell membranes without preincubation with enzyme to IC50 for human MAO-B expressed in baculovirus infected insect cell membranes without preincubation with enzyme; in short: as §2
[8] = molecular target: T3, Amine oxidase [flavin-containing] B; test: Reversible inhibition of human MAO-B expressed in baculovirus infected insect cell membranes using excess of kynuramine substrate preincubated for 30 to 60 mins followed by 50 fold compound dilution by fluorimetric method
In short: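 MAO B (10 ng/µL) was preincubated with inhibitor at 10× IC50 for 0, 30 or 60 min at 37°C. […] Residual activity was measured fluorimetrically at saturating kynuramine (10×KM), as % of the matched no-inhibitor control. Data are from at least two independent experiments in duplicate, global fit.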

[9] = molecular target: T3, Amine oxidase [flavin-containing] B; test: Inhibition of human MAO-B expressed in baculovirus infected insect cell membranes at 5 uM using kynuramine as substrate after 15 to 20 mins by discontinuous fluorimetric method relative to control; in short: as §1
Histamine H3 receptor [10] = molecular target: T1, Histamine H3 receptor; test: Displacement of [125I]iodoproxyfan from human H3R expressed in CHOK1 cell membranes after 60 mins by gamma counting method

T1 sequence (Q9Y5N1 whole entry): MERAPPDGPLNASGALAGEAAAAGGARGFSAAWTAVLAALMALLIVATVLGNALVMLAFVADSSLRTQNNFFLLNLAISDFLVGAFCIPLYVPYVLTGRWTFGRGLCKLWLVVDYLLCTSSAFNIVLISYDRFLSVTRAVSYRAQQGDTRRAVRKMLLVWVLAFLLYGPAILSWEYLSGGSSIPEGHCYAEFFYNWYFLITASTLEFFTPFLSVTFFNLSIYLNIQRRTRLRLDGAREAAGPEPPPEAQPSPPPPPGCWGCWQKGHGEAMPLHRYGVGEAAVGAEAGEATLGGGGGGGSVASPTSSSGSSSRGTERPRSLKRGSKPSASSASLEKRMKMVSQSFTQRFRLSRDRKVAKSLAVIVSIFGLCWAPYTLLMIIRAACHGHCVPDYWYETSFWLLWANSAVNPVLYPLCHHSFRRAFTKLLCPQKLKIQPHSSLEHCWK

For `O=C1CCc2cc(OCCCN3CCCCC3)ccc21`, the Ki (Histamine H3 receptor [1]) was 159 nM, the inhibition at 10 µM [2] was ≤ 25% and the inhibition at 10 µM [3] was 26 to 50%.
For `O=C1/C(=C/c2ccccc2)Cc2ccc(OCCCN3CCCCC3)cc21`, the Ki (Histamine H3 receptor [1]) was 39 nM, the inhibition at 10 µM [2] was ≤ 25% and the inhibition at 10 µM [3] was 51 to 75%.
With `O=C1CCc2ccc(OCCCN3CCCCC3)cc21` the Ki (Histamine H3 receptor [1]) was 304 nM, the inhibition at 10 µM [2] was ≤ 25% and the inhibition at 10 µM [3] was 51 to 75%.
`O=C1/C(=C/c2ccccc2)Cc2ccc(OCCN3CCCCC3)cc21` was tested, and the Ki (Histamine H3 receptor [1]) was 696 nM, the inhibition at 10 µM [2] was ≤ 25% and the inhibition at 10 µM [3] was 76 to 100%.
An inhibition at 2 µM [4] of 51 to 75%, a Ki (Histamine H3 receptor [1]) of 32 nM and an IC50 [5] of 5510 nM were found for `O=C1/C(=C/c2ccc(OCCCN3CCCCC3)cc2)Cc2ccc(OCc3ccc(Br)cc3)cc21` in this work. For the same molecule, the IC50 [6] was 232 nM, the IC50 [7] was 1460 nM and the Ratio IC50 (Homo sapiens) was 3.7. The “inhibition (INH)” value [8] was “Active”.
A Ki (Histamine H3 receptor [1]) of 2.2 nM, an IC50 [5] of 9180 nM and an IC50 [6] of 541 nM were found for `O=C1/C(=C/c2ccc(OCCCN3CCCCC3)cc2)Cc2cc(F)ccc21` in this work. The IC50 [7] was 1930 nM, the Ratio IC50 (Homo sapiens) was 4.8 and the “inhibition (INH)” value [8] was “Active”. For the same molecule, the inhibition at 10 µM [3] was 76 to 100%.
With `O=C1/C(=C/c2ccccc2)Cc2cc(OCCCN3CCCCC3)ccc21` the Ki (Histamine H3 receptor [1]) was 3.9 nM, the inhibition at 10 µM [2] was ≤ 25% and the inhibition at 10 µM [3] was 51 to 75%.
In the case of `O=C1CCc2cc(OCCN3CCCC3)ccc21`, the Ki (Histamine H3 receptor [1]) is reported as 345 nM, the inhibition at 10 µM [2] is reported as 26 to 50% and the inhibition at 10 µM [3] is reported as ≤ 25%.
In the case of `O=C1/C(=C/c2ccc(OCCCN3CCCCC3)cc2)Cc2ccccc21`, the Ki (Histamine H3 receptor [1]) is reported as 2.1 nM, the inhibition at 10 µM [2] is reported as ≤ 25% and the inhibition at 10 µM [3] is reported as 51 to 75%.
For `O=C1/C(=C/c2ccc(OCCCN3CCCCC3)cc2)Cc2cc(OCc3ccc(Br)cc3)ccc21`, the inhibition at 5 µM [9] was 76 to 100%, the Ki (Histamine H3 receptor [1]) was 6.5 nM and the IC50 [5] was > 10000 nM. For the same molecule, the IC50 [6] was 262 nM, the IC50 [7] was 276 nM and the Ratio IC50 (Homo sapiens) was > 36. For the same molecule, the “inhibition (INH)” value [8] was “Active”.
For `O=C(c1ccc(OCCCN2CCCCC2)cc1)C1CC1`, the Ki (Histamine H3 receptor [10]) was 1.6 nM, the Ki (Histamine H3 receptor [1]) was 11 nM and the IC50 [5] was > 50000 nM. For the same molecule, the IC50 [7] was 3880 nM and the Ratio IC50 (Homo sapiens) was > 12.
In the case of `COc1ccc2c(c1)C/C(=C\c1ccc(OCCCN3CCCCC3)cc1)C2=O`, the Ki (Histamine H3 receptor [1]) is reported as 33 nM, the inhibition at 10 µM [2] is reported as ≤ 25% and the inhibition at 10 µM [3] is reported as 51 to 75%.
For `O=C1CCc2cc(OCCN3CCCCC3)ccc21`, the Ki (Histamine H3 receptor [1]) was 205 nM, the inhibition at 10 µM [2] was ≤ 25% and the inhibition at 10 µM [3] was 26 to 50%.
A Ki (Histamine H3 receptor [1]) of 11 nM, an inhibition at 10 µM [2] of 51 to 75% and an inhibition at 10 µM [3] of 51 to 75% were found for `COc1ccc2c(c1)C(=O)/C(=C/c1ccc(OCCCN3CCCCC3)cc1)C2` in this work.
For `O=C1CCc2ccc(OCCN3CCCC3)cc21`, the Ki (Histamine H3 receptor [1]) was 6120 nM, the inhibition at 10 µM [2] was ≤ 25% and the inhibition at 10 µM [3] was 26 to 50%.
